From article PMC3147223 (Journal of biomedical materials research. Part A, 2009)
Where no end group is shown, it is not given here.

Experiments:
Human pulmonary ECs = experiment: Competitive platelet-EC static adhesion assay: EC adhesion; assay type: cell-based; conditions: washed suspension of 190 EC/μl and 50,000 platelet/μl, 30 min, 37°C, n=3, FN=1
Summary of the method: (§1)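 Passage-7 ECs were detached (Cellstripper, 30 min) and mixed in 1% BSA with washed platelets (citrated donor blood; PRP pelleted, EDTA-PBS wash), plus 2 mM CaCl2 and 1 mM MgCl2 final. Surfaces (FSP adsorbed 24 h on fluorosilane monolayers, or FN-coated glass) were pre-blocked with 2% BSA for 30 min. Samples were PFA-fixed and stained with FITC anti-CD41a, phalloidin and DAPI. 14–33 epifluorescent fields/surface were analysed; two-sample t-test.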

platelets = experiment: Competitive platelet-EC static adhesion assay: platelet adhesion; assay type: cell-based, human; conditions: washed suspension of 190 EC/μl and 50,000 platelet/μl, 30 min, 37°C, n=3, FN=1
Summary of the method: as §1

Substance | EC adhesion (EC population) normalized to FN (Human pulmonary ECs) | Platelet surface coverage normalized to FN, platelet-EC suspension (platelets)
GSSS-*CRRETAWAC* (disulfide) [cRRE FSP] | 0.93 | 
GSSSRGD [RGD FSP] | 0.99 | 1.99
cyclic(RGDfE)-SSSK (head to tail) [cRGD FSP] | 1.05 | 2.66
